Measurements published in ChEMBL document CHEMBL1629498, “The synthesis of phenylalanine-derived C5-substituted rhodanines and their activity against selected methicillin-resistant Staphylococcus aureus (MRSA) strains” (2010).
≈ marks a conversion by molar mass, not a printed value.

What was measured:
Format in all cases: functional
Staphylococcus aureus [1] = assay: Antibacterial activity against methicillin resistant Staphylococcus aureus ATCC 700698 by microdilution method
How it was run: (§1)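 Broth microdilution MIC in cation-adjusted Mueller Hinton II broth. Compounds were made up at 2 mg/mL (starting solution) in DMF plus broth, with DMF ≤0.5% of media, then serially diluted in broth. Inoculum was a 0.5 McFarland suspension, 0.2 mL diluted into 40 mL broth and added to wells. Drug-free controls were included. MIC was the well with no turbidity versus controls; each strain was tested at least in triplicate.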

Staphylococcus aureus [2] = assay: Antibacterial activity against methicillin resistant Staphylococcus aureus ATCC 700787 by microdilution method; how it was run: as §1
Staphylococcus aureus [3] = assay: Antibacterial activity against methicillin resistant Staphylococcus aureus ATCC BAA-1680 by microdilution method; how it was run: as §1
Staphylococcus aureus [4] = assay: Antibacterial activity against methicillin resistant Staphylococcus aureus ATCC 34404 by microdilution method; how it was run: as §1
Staphylococcus aureus [5] = assay: Antibacterial activity against methicillin resistant Staphylococcus aureus ATCC BAA-39 by microdilution method; how it was run: as §1

Compound | MIC (Staphylococcus aureus [1]) [µg/mL] | MIC (Staphylococcus aureus [2]) [µg/mL] | MIC (Staphylococcus aureus [3]) [µg/mL] | MIC (Staphylococcus aureus [4]) [µg/mL] | MIC (Staphylococcus aureus [5]) [µg/mL]
O=C(O)C(Cc1ccccc1)N1C(=O)/C(=C/c2ccccc2[N+](=O)[O-])SC1=S (stereo not given) | 62.5 (≈ 151 µM) | 125 (≈ 302 µM) | 62.5 (≈ 151 µM) | 125 (≈ 302 µM) | 62.5 (≈ 151 µM)
CC1(C)S[C@@H]2[C@H](NC(=O)Cc3ccccc3)C(=O)N2[C@H]1C(=O)O [PENICILLIN G] | 15.6 (≈ 46.7 µM) | 31.2 (≈ 93.5 µM) | 62.5 (≈ 187 µM) | 31.2 (≈ 93.5 µM) | 31.2 (≈ 93.5 µM)
CC(C)C(C(=O)O)N1C(=O)/C(=C/c2ccc(F)cc2)SC1=S (stereo not given) | 62.5 (≈ 184 µM) | 62.5 (≈ 184 µM) |  |  | 62.5 (≈ 184 µM)
COc1ccc(/C=C2\SC(=S)N(CC(=O)O)C2=O)cc1 | 250 (≈ 808 µM) | 250 (≈ 808 µM) | 250 (≈ 808 µM) | 200 (≈ 646 µM) | 250 (≈ 808 µM)
O=C(O)CN1C(=O)/C(=C/C=C/c2ccccc2)SC1=S | 250 (≈ 819 µM) | 250 (≈ 819 µM) | 250 (≈ 819 µM) | 250 (≈ 819 µM) | 250 (≈ 819 µM)
CC(C)CC(C(=O)O)N1C(=O)/C(=C/c2ccc(Cl)cc2Cl)SC1=S (stereo not given) | 15.6 (≈ 38.6 µM) | 15.6 (≈ 38.6 µM) | 15.6 (≈ 38.6 µM) | 15.6 (≈ 38.6 µM) | 15.6 (≈ 38.6 µM)
O=C(O)C(Cc1ccccc1)N1C(=O)/C(=C/c2cccc(Oc3ccccc3)c2)SC1=S (stereo not given) | 3.9 (≈ 8.45 µM) | 3.9 (≈ 8.45 µM) | 1.95 (≈ 4.22 µM) | 1.95 (≈ 4.22 µM) | 3.9 (≈ 8.45 µM)
CC(C)C(C(=O)O)N1C(=O)/C(=C/c2ccccc2Cl)SC1=S (stereo not given) | 62.5 (≈ 176 µM) | 62.5 (≈ 176 µM) |  |  | 62.5 (≈ 176 µM)
O=C(O)C(Cc1ccccc1)N1C(=O)/C(=C/c2ccc(Cl)cc2Cl)SC1=S (stereo not given) | 15.6 (≈ 35.6 µM) | 15.6 (≈ 35.6 µM) | 15.6 (≈ 35.6 µM) | 15.6 (≈ 35.6 µM) | 15.6 (≈ 35.6 µM)
CCSCC(C(=O)O)N1C(=O)/C(=C/c2ccc(Cl)cc2Cl)SC1=S (stereo not given) | 31.2 (≈ 74 µM) | 31.2 (≈ 74 µM) | 31.2 (≈ 74 µM) | 31.2 (≈ 74 µM) | 31.2 (≈ 74 µM)
CN[C@H](CC(C)C)C(=O)N[C@H]1C(=O)N[C@@H](CC(N)=O)C(=O)N[C@H]2C(=O)N[C@H]3C(=O)N[C@H](C(=O)N[C@H](C(=O)O)c4cc(O)cc(O)c4-c4cc3ccc4O)[C@H](O)c3ccc(c(Cl)c3)Oc3cc2cc(c3O[C@@H]2O[C@H](CO)[C@@H](O)[C@H](O)[C@H]2O[C@H]2C[C@](C)(N)[C@H](O)[C@H](C)O2)Oc2ccc(cc2Cl)[C@H]1O [VANCOMYCIN] | ≤ 0.97 | 1.95 (≈ 1.35 µM) | ≤ 0.97 | ≤ 0.97 | ≤ 0.97
CC(C(=O)O)N1C(=O)/C(=C/c2ccc(Cl)cc2Cl)SC1=S (stereo not given) | 125 (≈ 345 µM) | 125 (≈ 345 µM) |  |  | 125 (≈ 345 µM)
O=C(O)CN1C(=O)/C(=C/c2ccc([N+](=O)[O-])cc2)SC1=S | 250 (≈ 771 µM) | 250 (≈ 771 µM) | 250 (≈ 771 µM) | 250 (≈ 771 µM) | 250 (≈ 771 µM)
CCCC(C(=O)O)N1C(=O)/C(=C/c2ccc(Cl)cc2Cl)SC1=S (stereo not given) | 15.6 (≈ 40 µM) | 15.6 (≈ 40 µM) | 15.6 (≈ 40 µM) | 15.6 (≈ 40 µM) | 15.6 (≈ 40 µM)
O=C(O)CN1C(=O)/C(=C/c2ccnc3ccccc23)SC1=S | 500 (≈ 1510 µM) | 250 (≈ 757 µM) | 250 (≈ 757 µM) | 200 (≈ 605 µM) | 500 (≈ 1510 µM)
O=C(O)CN1C(=O)/C(=C/c2ccc(Cl)c(Cl)c2)SC1=S | 125 (≈ 359 µM) | 125 (≈ 359 µM) | 125 (≈ 359 µM) | 125 (≈ 359 µM) | 125 (≈ 359 µM)
O=C(O)CN1C(=O)/C(=C/C2CCCCC2)SC1=S | 31.2 (≈ 109 µM) | 31.2 (≈ 109 µM) | 31.2 (≈ 109 µM) | 31.2 (≈ 109 µM) | 31.2 (≈ 109 µM)
CC(C)C(C(=O)O)N1C(=O)/C(=C/c2cccc3ccccc23)SC1=S (stereo not given) | 62.5 (≈ 168 µM) | 62.5 (≈ 168 µM) | 62.5 (≈ 168 µM) | 62.5 (≈ 168 µM) | 62.5 (≈ 168 µM)
O=C(O)CN1C(=O)/C(=C/c2cccc(Oc3ccccc3)c2)SC1=S | 31.2 (≈ 84.1 µM) | 31.2 (≈ 84.1 µM) | 31.2 (≈ 84.1 µM) | 31.2 (≈ 84.1 µM) | 31.2 (≈ 84.1 µM)
O=C(O)CN1C(=O)/C(=C/c2ccccc2[N+](=O)[O-])SC1=S | 62.5 (≈ 193 µM) | 62.5 (≈ 193 µM) | 62.5 (≈ 193 µM) | 62.5 (≈ 193 µM) | 62.5 (≈ 193 µM)
O=C(O)c1cn(C2CC2)c2cc(N3CCNCC3)c(F)cc2c1=O [CIPROFLOXACIN] |  | 62.5 (≈ 189 µM) |  |  | 
CC(C)C(C(=O)O)N1C(=O)/C(=C/c2ccc(Cl)cc2Cl)SC1=S (stereo not given) | 15.6 (≈ 40 µM) | 15.6 (≈ 40 µM) | 15.6 (≈ 40 µM) | 15.6 (≈ 40 µM) | 15.6 (≈ 40 µM)
